Assay results of several laboratories.
Protocols differ between the studies behind these lines.
Organism: Plasmodium falciparum
Observed: parasite growth

Compound | assay | system | setting | measurement | result
CCN(CC)CCCC(C)Nc1ccnc2cc(Cl)ccc12 (stereo not shown) | – | DD2 | drug-resistant strain | IC50 | 0.0768 µM
CC(C)(C)CNC(=N)CC(O)c1cc2c(F)cc(F)cc2c2cc(C(F)(F)F)ccc12 (stereo not shown) | ELISA | 3D7 | 72 h, blood stage | IC50 | 6.02 µM
CC(=O)[C@@]1(O)[C@H](O)C[C@H]2[C@@H]3CCC4=CC(=O)CC[C@]4(C)[C@H]3CC[C@@]21C | – | DD2 | drug-resistant strain, blood stage | IC50 | 0.617 µM
Cc1cc(F)cc(C)c1NC(=N)CC(O)c1cc2c(F)cc(F)cc2c2cc(C(F)(F)F)ccc12 (stereo not shown) | ELISA | 3D7 | 72 h, blood stage | IC50 | 0.0116 µM
C[C@@H]1CC[C@H]2[C@@H](C)C(=O)O[C@@H]3O[C@@]4(C)CC[C@@H]1[C@]32OO4 | – | DD2 | 72 h, drug-resistant strain, blood stage | IC50 | 0.0091 µM
COc1cc(/C=C/C(=O)C(=Cc2cccc(O)c2)C(=O)/C=C/c2ccc(O)c(OC)c2)ccc1O | – | K1 | drug-resistant strain, blood stage | EC50 | 11 µM
N=C(CC(O)c1cc2c(F)cc(F)cc2c2cc(C(F)(F)F)ccc12)Nc1cc(F)c(F)c(F)c1 (stereo not shown) | ELISA | 3D7 | 72 h, blood stage | IC50 | 0.0087 µM
COc1cc(/C=C/C(=O)C(=Cc2ccc(O)cc2)C(=O)/C=C/c2ccc(O)c(OC)c2)ccc1O | – | K1 | drug-resistant strain, blood stage | EC50 | 13.3 µM
N=C(CC(O)c1cc2c(F)cc(F)cc2c2cc(C(F)(F)F)ccc12)Nc1ccc(N2CCC(F)(F)CC2)cc1 (stereo not shown) | ELISA | 3D7 DD2 | blood stage | IC50 | ~0.032 µM
CCN1CCN(Cc2ccc(Nc3nc4ccc(Oc5ccnc(NC(=O)C6CCN(C)CC6)c5)cc4n3C)cc2C(F)(F)F)CC1 | flow cytometry | DD2 | 72 h, blood stage | IC50 | 0.0557 µM
COc1cc(/C=C/C(=O)/C=C/c2ccc(O)c(OC)c2)ccc1O | – | K1 | drug-resistant strain, blood stage | EC50 | 2.53 µM
N=C(N)N/N=C/c1c(Cl)cccc1Cl | – | DD2 | drug-resistant strain, blood stage | IC50 | 1.31 µM
COc1cc(C=C(C(=O)/C=C/c2ccc(O)c(OC)c2)C(=O)/C=C/c2ccc(O)c(OC)c2)ccc1O | – | K1 | drug-resistant strain, blood stage | EC50 | 18.8 µM
CO[C@H]1/C=C/O[C@@]2(C)Oc3c(C)c(O)c4c(O)c(c(/C=N/N5CCN(C)CC5)c(O)c4c3C2=O)NC(=O)/C(C)=C\C=C\[C@H](C)[C@H](O)[C@@H](C)[C@@H](O)[C@@H](C)[C@H](OC(C)=O)[C@@H]1C | – | DD2 | drug-resistant strain, blood stage | IC50 | 0.573 µM
COc1cc(/C=C2\CC/C(=C\c3ccc(O)c(OC)c3)C2=O)ccc1O | – | K1 | drug-resistant strain, blood stage | EC50 | 1.47 µM
CCCCN(CCCC)C(=N)CC(O)c1cc2c(F)cc(F)cc2c2cc(C(F)(F)F)ccc12 (stereo not shown) | ELISA | 3D7 | 72 h, blood stage | IC50 | 1.11 µM
C[C@@H]1CC[C@H]2[C@@H](C)C(=O)O[C@@H]3O[C@@]4(C)CC[C@@H]1[C@]32OO4 | – | NF54 | blood stage | IC50 | 0.0112 µM
N=C(CC(O)c1cc2c(F)cc(F)cc2c2cc(C(F)(F)F)ccc12)Nc1ccc(-c2ccc(F)cc2)cc1 (stereo not shown) | ELISA | 3D7 | 72 h, blood stage | IC50 | 0.0081 µM
CCCCCCCCNC(C)C(O)c1ccc(SC(C)C)cc1 (stereo not shown) | – | K1 | drug-resistant strain, blood stage | IC50 | 0.0051 µM
